Hits are enriched below; roughly 5.1% of the tested compounds scored in any of these assays.
Hsp90 block = displaces geldanamycin probe from tumor Hsp90. NCI-N417 lysate Hsp90, Cy3B-geldanamycin FP displacement. inhibition, % at 30 µM. 0.35% of 64,000 active;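 active means inhibition above 50%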;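 further: 0% = tracer plus lysate wells and 100% = tracer alone without lysate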
Ecoli WT expand = growth inhibitors of E. coli BW25113 wild type; AID 710; growth inhibition, % at 100 µM; OD600 absorbance; 0.15% of 98,000 active;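 active means growth inhibition above about 50% at one test dose, limit read from the data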;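 further: growth measured after 20 h incubation at 37 °C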
M1 agonist = M1 muscarinic receptor agonism. CHO-M1 cells, Fluo-4 calcium fluorescence, agonist mode; active compounds read high. B-score at 10 µM. 3% of 64,000 active;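 active means fluorescence rise, raw or as B-score row- and column-corrected plate score, outside the 99.7% band of its plate's samples, either direction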
M1 antag = blocks the rat M1 muscarinic receptor response to acetylcholine; P08482; CHO-M1 cells, Fluo-4 calcium, ACh EC80 antagonist mode; active compounds read low; B-score at 10 µM; 3.4% of 64,000 active;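 active means calcium fluorescence response, raw or row-and-column corrected B-score, differing from the plate sample mean either way at a set confidence level, mostly lower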
BAP1 block = human BAP1 deubiquitinase inhibition; Q92560; recombinant BAP1, Ub-AMC hydrolysis fluorescence kinetic; active compounds read low; calls only at 20 µM; 0.48% of 72,000 active; AID 436;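 active means activity remaining at or below 50% of control, provided the compound also passes the data quality filters; inactive means the rest, including low values that fail the filters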;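 further: 100% = DMSO wells rate and 0% = substrate alone blank rate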
Target sequence (Q92560 whole entry, looked up): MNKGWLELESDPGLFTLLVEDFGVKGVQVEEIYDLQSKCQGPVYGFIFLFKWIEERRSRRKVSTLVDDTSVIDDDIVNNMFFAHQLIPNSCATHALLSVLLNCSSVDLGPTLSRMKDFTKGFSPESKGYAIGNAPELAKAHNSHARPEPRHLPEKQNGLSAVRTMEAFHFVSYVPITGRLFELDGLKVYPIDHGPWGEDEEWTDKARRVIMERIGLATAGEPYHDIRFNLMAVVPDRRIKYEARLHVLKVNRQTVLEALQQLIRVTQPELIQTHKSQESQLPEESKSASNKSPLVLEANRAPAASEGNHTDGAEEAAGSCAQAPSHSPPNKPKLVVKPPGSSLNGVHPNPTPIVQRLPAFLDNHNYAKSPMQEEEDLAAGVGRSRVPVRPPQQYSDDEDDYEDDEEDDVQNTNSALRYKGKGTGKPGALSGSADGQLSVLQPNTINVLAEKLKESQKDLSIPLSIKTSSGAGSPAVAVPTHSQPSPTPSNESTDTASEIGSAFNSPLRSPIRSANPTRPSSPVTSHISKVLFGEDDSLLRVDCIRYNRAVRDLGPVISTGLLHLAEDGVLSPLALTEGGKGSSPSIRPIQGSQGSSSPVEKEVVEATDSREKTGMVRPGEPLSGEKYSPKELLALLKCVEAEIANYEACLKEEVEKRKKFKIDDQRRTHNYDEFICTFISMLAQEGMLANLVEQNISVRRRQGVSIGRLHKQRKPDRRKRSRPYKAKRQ
Ecoli tolC = E. coli tolC mutant growth inhibition | E. coli BW25113 tolC mutant growth, OD615 | growth inhibition, % at 10 µM (by protocol) | 2.2% of 65,000 active | AID 573;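 active means growth inhibition at or above a cutoff equal to the mean over every tested compound plus 3 SD, cut at about 60% in these data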;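 further: growth measured after 20 h incubation at 37 °C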
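Test system: tolC-deleted E. coli BW25113; medium: LB with kanamycin 50 µg/mL; compound: single-point testing at 10 µM; incubation: 20 h compound exposure of bacteria at 37 °C; signal: OD at 615 nm; evaluation: growth inhibition in percent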
* = called active by the depositor.

What do the screens show for `O=C1C2=C(SCCS2)C(=O)N1c1ccccc1`?
Hsp90 block: -2; Ecoli WT expand: 6; M1 agonist: -1.2; M1 antag: -0.22; BAP1 block: inactive; Ecoli tolC: -6

How did CCn1cc(C(=O)NCc2ccco2)c(=O)c2cc(F)c(N3CCN(C(=O)c4ccco4)CC3)cc21 do in these assays?
Hsp90 block: -10; Ecoli WT expand: 90*; M1 agonist: 2.3; M1 antag: -0.44; BAP1 block: inactive; Ecoli tolC: 14

What do the screens show for `CC(C)Cn1c(SCC(=O)O)nc2c1c(=O)[nH]c(=O)n2C`?
BAP1 block: inactive

How did CCOC(=O)N1CCc2c(sc(NC(=O)c3ccc(Cl)s3)c2C(N)=O)C1 do in these assays?
Hsp90 block: -3; Ecoli WT expand: -4; M1 agonist: 5.3*; M1 antag: -0.042; BAP1 block: inactive; Ecoli tolC: 73*

Results for Cc1onc(-c2c(F)cccc2Cl)c1C(=O)Nc1nc2c(s1)CCCC2 ?
Hsp90 block: -5; Ecoli WT expand: -16; M1 agonist: -0.27; M1 antag: 0.014; BAP1 block: inactive; Ecoli tolC: 63*

What do the screens show for `COc1cccc(N2CC(C(=O)Nc3ccc(C(=O)OC(C)C)cc3)CC2=O)c1` (stereo not given)?
Hsp90 block: -4; Ecoli WT expand: -8; BAP1 block: inactive; Ecoli tolC: 62*

How did O=C1c2ccccc2C(=O)N1CCCCN(C(=O)c1cccc(Cl)c1)c1ccc(Cl)cc1 do in these assays?
BAP1 block: inactive

What do the screens show for `CCOC(=O)c1cc2sccc2n1CC(=O)N1CCCc2ccccc21`?
Hsp90 block: 2; Ecoli WT expand: -3; M1 agonist: 2.2; M1 antag: -0.66; BAP1 block: inactive; Ecoli tolC: 100*

Results for Oc1ccc(-c2onc(C(F)(F)F)c2-c2cscn2)c(O)c1 ?
Hsp90 block: 65*; Ecoli WT expand: 9; M1 agonist: -0.9; M1 antag: -0.19; BAP1 block: inactive; Ecoli tolC: 19

Results for CC1CCc2c(sc(NC(=O)c3cccs3)c2C(=O)N2CCOCC2)C1 (stereo not given) ?
BAP1 block: inactive

What do the screens show for `CC(=O)Nc1nc2ccccc2n1Cc1ccccc1C`?
Hsp90 block: -6; Ecoli WT expand: 4; M1 agonist: 0.14; M1 antag: 0.0039; BAP1 block: inactive; Ecoli tolC: 98*

Results for COc1ccccc1-c1noc(CCC(=O)Nc2cccc(C(F)(F)F)c2)n1 ?
Hsp90 block: -3; Ecoli WT expand: -8; M1 agonist: -0.086; M1 antag: -0.58; BAP1 block: inactive; Ecoli tolC: 65*

Results for Cc1ccc(O)c(-c2cc3ccccc3[nH]2)c1 ?
Hsp90 block: -3; Ecoli WT expand: 45; M1 agonist: 0.17; M1 antag: 0.46; Ecoli tolC: 100*

How did Cc1ccc(N2C(=O)[C@@H]3[C@H](C2=O)C2c4ccccc4C=CN2[C@@H]3C(=O)c2ccco2)cc1 (stereo not given in full) do in these assays?
Hsp90 block: -23; Ecoli WT expand: -1; M1 agonist: 3.5; M1 antag: -0.57; BAP1 block: inactive; Ecoli tolC: 8

How did Cc1ccc(C(=O)Oc2cccc(NC(=O)c3ccco3)c2)cc1S(=O)(=O)N1CCOCC1 do in these assays?
BAP1 block: inactive

Results for CCOC(=O)Cn1c(=O)oc2cc(S(=O)(=O)NCCC(C)C)ccc21 ?
Ecoli WT expand: 6

What do the screens show for `COC(=O)c1ccccc1NC(=O)c1ccc2c(c1)OCCO2`?
Hsp90 block: -1; Ecoli WT expand: -5; M1 agonist: 0.058; M1 antag: -0.4; BAP1 block: inactive; Ecoli tolC: 89*

What do the screens show for `Cn1cnnc1SCC(=O)N1c2ccccc2-c2c(ssc2=S)C1(C)C`?
Hsp90 block: -4; M1 agonist: 0.14; M1 antag: -1.9*; BAP1 block: inactive; Ecoli tolC: -2

What do the screens show for `Brc1cc(Br)c2ncnc(N3CCCCC3)c2c1`?
Ecoli WT expand: 11; M1 agonist: -0.0038; M1 antag: 0.4; Ecoli tolC: 100*

What do the screens show for `c1ccc(-c2nc(NCc3ccco3)c3ccccc3n2)nc1`?
Hsp90 block: -14; Ecoli WT expand: 20; M1 agonist: -0.25; M1 antag: 2.1; BAP1 block: inactive; Ecoli tolC: 83*

Results for CC(C)(C)c1ccc(-c2nnc3sc(-c4ccncc4)nn23)cc1 ?
Hsp90 block: -7; Ecoli WT expand: 2; M1 agonist: -0.62; M1 antag: 8.9*; Ecoli tolC: 8

What do the screens show for `CCCc1ccc(OCc2ccc(C(=O)N3CCN(c4ccccn4)CC3)o2)c(OC)c1`?
Hsp90 block: -1; Ecoli WT expand: -14; M1 agonist: 5.5*; M1 antag: -0.69; BAP1 block: inactive; Ecoli tolC: 100*

Results for O=C1c2ccccc2NC(c2ccc(Cl)cc2Cl)N1O (stereo not given) ?
Hsp90 block: 1; Ecoli WT expand: 58*; M1 agonist: 0.033; M1 antag: 0.0031; BAP1 block: inactive; Ecoli tolC: 13

Results for O=C(COc1ccccc1Cl)Nc1ccc(NC(=O)c2nccs2)cc1 ?
BAP1 block: inactive

How did Cc1c(C(=O)NCC2CCCO2)oc2ccc(S(=O)(=O)N3CCCCC3)cc12 (stereo not given) do in these assays?
Hsp90 block: -4; M1 agonist: 0.15; M1 antag: -0.42; BAP1 block: inactive; Ecoli tolC: 7

How did C=CCn1cnc2c(c1=O)c1nc3ccccc3nc1n2/N=C/c1ccccn1 do in these assays?
Hsp90 block: -5; M1 agonist: 8.1*; M1 antag: -4.1*; BAP1 block: inactive; Ecoli tolC: 57

How did COc1ccc(C(C(O)C(=O)c2c[nH]c3ccccc23)N2CCN(c3ccc(OC)cc3)CC2)cc1 (stereo not given) do in these assays?
Hsp90 block: -1; Ecoli WT expand: -1; M1 agonist: -2.3; M1 antag: 1.1; BAP1 block: inactive; Ecoli tolC: 76*

How did Cn1c(C(=O)NC2CC2)cc2c(=O)n(C)c3ccccc3c21 do in these assays?
Hsp90 block: -6; Ecoli WT expand: 6; M1 agonist: 1.7; M1 antag: -0.76; BAP1 block: inactive; Ecoli tolC: 13

Results for O=S(=O)(N1CCCCC1)n1c(Cc2ccccc2)nc2ccccc21 ?
Hsp90 block: 1; Ecoli WT expand: 2; M1 agonist: -0.88; M1 antag: 0.0056; BAP1 block: inactive; Ecoli tolC: 100*

Results for Cc1ccc2c(CN3CCN(CCO)CC3)cc(=O)oc2c1C ?
Ecoli WT expand: 1

What do the screens show for `CCOC(=O)c1sc(NC(=O)CCn2nnc3ccccc32)c(C(=O)OCC)c1C`?
Hsp90 block: -10; M1 agonist: -0.27; M1 antag: 0.27; BAP1 block: inactive; Ecoli tolC: 8

What do the screens show for `Cn1nc(OCC(N)=O)ccc1=O`?
Hsp90 block: -6; Ecoli WT expand: -5; M1 agonist: 0.0056; M1 antag: 0.1; BAP1 block: inactive; Ecoli tolC: -9

Results for CN1CCN(CC(=O)N2CCn3c4c(c5cc(C6CCCCC6)ccc53)CCCC42)CC1 (stereo not given) ?
Hsp90 block: 1; Ecoli WT expand: 8; M1 agonist: -0.15; M1 antag: -0.19; BAP1 block: inactive; Ecoli tolC: 100*

What do the screens show for `Oc1c(CN2CCc3ccccc3C2)cc(Cl)c2cccnc12`?
Hsp90 block: 0; Ecoli WT expand: 86*; M1 agonist: -0.035; M1 antag: 0.14; BAP1 block: inactive; Ecoli tolC: 64*

Results for COc1ccc(OCC(=O)N2CCN(C(=O)c3cc(OC)cc(OC)c3)CC2)cc1 ?
BAP1 block: inactive
